Test results from ChEMBL document CHEMBL4038277, “Design, synthesis and biological evaluation of 7-methylimidazo[1,5-a]pyrazin-8(7H)-one derivatives as BRD4 inhibitors” (Bioorg Med Chem, 2017).

Key:
[1] = tested on: HL-60; assay: Antiproliferative activity against BRD4-sensitive human HL60 cells after 72 hrs by CCK8 assay; format: functional, cell-based; settings: HL-60, 72 h
In short: (§1)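 Cells seeded at 1 × 10^4 per well in 100 µL IMDM with 20% FBS. After 12 h, triple-diluted compound series added in 50 µL. Read 72 h after seeding: CCK-8 reagent added, 4 h at 37 °C, absorbance at 450 nm, blank-corrected relative to untreated control. IC50 fitted from the curve. Means ± SD from three independent experiments.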

[2] = tested on: K562; assay: Antiproliferative activity against BRD4-independent human K562 cells after 72 hrs by CCK8 assay; format: functional, cell-based; settings: K562, 72 h; in short: as §1
[3] = tested on: MV4-11; assay: Antiproliferative activity against BRD4-sensitive human MV411 cells after 72 hrs by CCK8 assay; format: functional, cell-based; settings: MV4-11, 72 h; in short: as §1
[4] = target: T1, Bromodomain-containing protein 4 (Homo sapiens, UniProt O60885); assay: Inhibition of BRD4-BD2 (333 to 460 residues) (unknown origin) using histone H4 peptide as substrate preincubated for 15 mins followed by addition of substrate measured after 60 mins by AlphaScreen assay
[5] = target: T1, Bromodomain-containing protein 4; assay: Inhibition of BRD4-BD1 (44 to 168 residues) (unknown origin) using histone H4 peptide as substrate preincubated for 15 mins followed by addition of substrate measured after 60 mins by AlphaScreen assay
[6] = target: T1, Bromodomain-containing protein 4; assay: Inhibition of recombinant human His-tagged BRD4-BD1 expressed in bacteria using biotinylated H4-tetraacetyl peptide as substrate after 20 mins by AlphaScreen assay

Cc1sc2c(c1C)C(c1ccc(Cl)cc1)=N[C@@H](CC(=O)OC(C)(C)C)c1nnc(C)n1-2
IC50 [1]: 0.11 µM
IC50 [2]: 9.12 µM
IC50 [3]: 0.08 µM

CC(=O)Nc1ccc(CNc2cccc(Oc3ccc(S(C)(=O)=O)cc3-c3cn(C)c(=O)c4cncn34)c2)cc1
IC50 [4]: 0.18 µM
IC50 [5]: 0.38 µM

Cn1cc(-c2cc(S(C)(=O)=O)ccc2Oc2ccc(F)cc2F)n2cncc2c1=O
IC50 [4]: 0.58 µM
IC50 [1]: 2.86 µM
IC50 [2]: > 10 µM
IC50 [5]: 0.52 µM
IC50 [3]: 1.85 µM

CCS(=O)(=O)c1ccc(Oc2cccc(NS(=O)(=O)c3ccccc3F)c2)c(-c2cn(C)c(=O)c3cncn23)c1
IC50 [4]: 0.17 µM
IC50 [5]: 0.24 µM

CCS(=O)(=O)c1ccc(Oc2cccc(NCc3ccc(NC(C)=O)cc3)c2)c(-c2cn(C)c(=O)c3cncn23)c1
IC50 [4]: 0.04 µM
IC50 [1]: 2.86 µM
IC50 [2]: > 10 µM
IC50 [5]: 0.13 µM
IC50 [3]: 0.17 µM

Cn1cc(-c2cc(S(C)(=O)=O)ccc2Oc2cccc(NCc3ccc(C#N)cc3)c2)n2cncc2c1=O
IC50 [4]: 0.18 µM
IC50 [1]: 6.1 µM
IC50 [2]: > 10 µM
IC50 [5]: 0.35 µM
IC50 [3]: 4.2 µM

CCS(=O)(=O)c1ccc(Oc2ccc(F)cc2F)c(-c2cn(C)c(=O)c3cncn23)c1
IC50 [4]: 0.26 µM
IC50 [1]: 0.62 µM
IC50 [2]: > 10 µM
IC50 [5]: 0.24 µM
IC50 [3]: 0.41 µM

Cn1cc(-c2cc(S(C)(=O)=O)ccc2Oc2cccc(NCc3ccc(F)cc3)c2)n2cncc2c1=O
IC50 [4]: 0.32 µM
IC50 [1]: 1.4 µM
IC50 [2]: > 10 µM
IC50 [5]: 0.68 µM
IC50 [3]: 0.95 µM

COc1cccc(CNc2cccc(Oc3ccc(S(C)(=O)=O)cc3-c3cn(C)c(=O)c4cncn34)c2)c1
IC50 [4]: 0.19 µM
IC50 [1]: 1.53 µM
IC50 [2]: > 10 µM
IC50 [5]: 0.43 µM
IC50 [3]: 1.16 µM

CCS(=O)(=O)c1ccc(Oc2cccc(NS(=O)(=O)c3ccc(OC)cc3)c2)c(-c2cn(C)c(=O)c3cncn23)c1
IC50 [4]: 0.14 µM
IC50 [5]: 0.2 µM

CCS(=O)(=O)c1ccc(Oc2cccc(NS(=O)(=O)c3cccs3)c2)c(-c2cn(C)c(=O)c3cncn23)c1
IC50 [4]: 0.28 µM
IC50 [5]: 0.39 µM

CCS(=O)(=O)c1ccc(Oc2cccc(NCc3ccc(C#N)cc3)c2)c(-c2cn(C)c(=O)c3cncn23)c1
IC50 [4]: 0.076 µM
IC50 [1]: 0.57 µM
IC50 [2]: > 10 µM
IC50 [5]: 0.13 µM
IC50 [3]: 0.18 µM

CCS(=O)(=O)c1ccc(Oc2ccc(F)cc2)c(-c2cn(C)c(=O)c3cncn23)c1
IC50 [4]: 0.22 µM
IC50 [1]: 0.94 µM
IC50 [2]: > 10 µM
IC50 [5]: 0.2 µM
IC50 [3]: 0.78 µM

CCS(=O)(=O)Nc1ccc(Oc2ccc(F)cc2F)c(-c2cn(C)c(=O)c3[nH]ccc23)c1 [MIVEBRESIB]
IC50 [4]: 0.069 µM
IC50 [1]: 0.09 µM
Ki [6]: 0.015 µM
IC50 [2]: > 10 µM
IC50 [5]: 0.074 µM
IC50 [3]: 0.07 µM
